Measurements from different studies.
Protocols differ between the studies behind these lines. Values after ≈ are worked out from the molar mass of the structure shown.

CCCCCCC/C=C/C(=O)N1C(=O)/C(=C(/C)O)C(=O)C1CCCCN (stereo not drawn)  MIC (Proteus mirabilis; microbial growth; ATCC25933): > 200 µg/mL
CC(=O)OC[C@@]1(C)[C@H]2CC[C@@H]3CN(Cc4ccc(C(C)(C)C)cc4)[C@@H](C4=CCOC4=O)C[C@H]3[C@]2(C)CC[C@H]1OC(C)=O  inhibition (unidentified human coronavirus; cytopathic effect; MRC5; 25 µM, 72 h): 94.1%
Cc1ccc(S(=O)(=O)Nc2ncc(-c3nc4ccccc4s3)c(N)n2)cc1  IC50 (Enterovirus B; plaque formation; BGM, B4): 110 µg/mL
CC(C)Oc1c(NC(=O)c2ccc(NC(=O)c3ccc(NC(=O)[C@H](CC(N)=O)NC(=O)c4ccc(NC(=O)c5ccc(C#N)cn5)cc4)cc3)c(OC(C)C)c2O)ccc(C(=O)O)c1O  MIC (Proteus mirabilis; microbial growth; DSM4479): 8 µg/mL (≈ 9.02 µM)
NC(=O)c1ncn([C@@H]2O[C@H](CO)[C@@H](O)[C@H]2O)n1  IC50 (Enterovirus B; cytopathic effect; Vero, B3 CVB3): 1580 µM
CCCCCCC/C=C/C(=O)N1C(=O)/C(=C(/C)O)C(=O)C1CO (stereo not drawn)  MIC (Proteus mirabilis; microbial growth; ATCC25933): > 200 µg/mL
COC(=O)N[C@H](C(=O)N1CCC[C@H]1C(=O)Nc1ccc(C#CC#Cc2ccc(NC(=O)[C@@H]3CCCN3C(=O)[C@@H](NC(=O)OC)C(C)C)cc2)cc1)C(C)C  EC50 (Hepatitis C virus; viral replication, inhibitor, luciferase; Huh-5-2, GETYPE1B; 72 h, replicon): 10 nM
Cc1cn([C@H]2C[C@H](N=[N+]=[N-])[C@@H](CO)O2)c(=O)[nH]c1=O  EC50 (Hepatitis C virus; viral replication, inhibitor; Huh-7; replicon): > 10000 nM
Cc1ccc(S(=O)(=O)Nc2nc(N)c(-c3nc4ccccc4s3)c(-c3ccc(F)cc3)n2)cc1  IC50 (Enterovirus B; plaque formation; BGM, B4): 82 µg/mL
CC1(C)OC[C@@]2(C)[C@H]3CC[C@@H]4CN(Cc5ccc(C(F)(F)F)cc5)[C@@H](C5=CCOC5=O)C[C@H]4[C@]3(C)CC[C@H]2O1  inhibition (unidentified human coronavirus; cytopathic effect; MRC5; 25 µM, 72 h): 88.3%
COc1nc(OC)c2ncn([C@@H]3O[C@H](CO)[C@@H](F)[C@@H]3F)c2n1  EC90 (Hepatitis C virus; viral replication, inhibitor; Huh-7; replicon): > 10 µM
CCCN1C[C@H]2CC[C@@H]3[C@](C)(COC(C)=O)[C@H](OC(C)=O)CC[C@@]3(C)[C@@H]2C[C@@H]1C1=CCOC1=O  inhibition (unidentified human coronavirus; cytopathic effect; MRC5; 25 µM, 72 h): 45.8%
CN[C@H](CC(C)C)C(=O)N[C@H]1C(=O)N[C@@H](CC(N)=O)C(=O)N[C@H]2C(=O)N[C@H]3C(=O)N[C@H](C(=O)N[C@H](C(=O)O)c4cc(O)cc(O)c4-c4cc3ccc4O)[C@H](O)c3ccc(c(Cl)c3)Oc3cc2cc(c3O[C@@H]2O[C@H](CO)[C@@H](O)[C@H](O)[C@H]2O[C@H]2C[C@](C)(N)[C@H](O)[C@H](C)O2)Oc2ccc(cc2Cl)[C@H]1O  MBC (Acinetobacter baumannii; microbial killing, broth dilution; BAA747): > 128 µM
O=C(Nc1ccccc1-c1ccc(F)c(F)c1)c1nccnc1C(F)(F)F  EC50 (Venturia nashicola; microbial growth): 0.8 µg/mL
Nc1nc(N)c2ncn([C@@H]3O[C@H](CO)[C@@H](F)[C@@H]3F)c2n1  EC90 (Hepatitis C virus; viral replication, inhibitor; Huh-7; replicon): > 10 µM
COC(=O)N[C@H](C(=O)N1CCC[C@H]1c1ncc(-c2ccc(-c3ccc(-c4cnc([C@@H]5CCCN5C(=O)[C@@H](NC(=O)OC)C(C)C)[nH]4)cc3)cc2)[nH]1)C(C)C  EC50 (Hepatitis C virus; viral replication, inhibitor; HEK-293T, GETYPE2A; replicon): 0.0035 nM
CC(=O)OC[C@@]1(C)[C@H]2CC[C@@H]3CN(Cc4ccc(Br)cc4)[C@@H](C4=CCOC4=O)C[C@H]3[C@]2(C)CC[C@H]1OC(C)=O  inhibition (unidentified human coronavirus; cytopathic effect; MRC5; 25 µM, 72 h): 107%
N#CC(=Cc1cn(-c2ccccc2)nc1-c1ccccc1)C1=NC(=O)CS1  MBC (Acinetobacter baumannii; microbial killing, broth dilution): 0.5 µg/mL
Nc1nc(Cl)c2ncn([C@@H]3O[C@H](COC(=O)c4ccccc4)[C@@H](F)[C@@H]3F)c2n1  EC90 (Hepatitis C virus; viral replication, inhibitor; Huh-7; replicon): 10 µM
CCCCCCC/C=C/C(=O)N1C(=O)/C(=C(\O)c2ccccc2)C(=O)C1CC(C)C (stereo not drawn)  MIC (Proteus mirabilis; microbial growth; ATCC25933): > 200 µg/mL
CCOC(=O)N[C@@H](C(=O)N1CCC[C@H]1C(=O)Nc1cccc(C#CC#Cc2cccc(NC(=O)[C@@H]3CCCN3C(=O)[C@H](NC(=O)OCC)C(C)C)c2)c1)C(C)C  EC50 (Hepatitis C virus; viral replication, inhibitor, luciferase; Huh-5-2, GETYPE1B; 72 h, replicon): 70 nM
CCOC(=O)C=c1[nH]c(=O)c(=Cc2cn(-c3ccccc3)nc2-c2ccccc2)s1  inhibition zone (Acinetobacter baumannii; microbial growth, well diffusion; 100000 µg/mL): 12 mm
CC(=O)OC[C@@]1(C)[C@H]2CC[C@@H]3CN(C(C)C)[C@@H](C4=CCOC4=O)C[C@H]3[C@]2(C)CC[C@H]1OC(C)=O  inhibition (unidentified human coronavirus; cytopathic effect; MRC5; 25 µM, 72 h): 80%
CCCCCCC/C=C/C(=O)N1C(=O)/C(=C(/C)O)C(=O)C1Cc1ccc(OC(C)(C)C)cc1 (stereo not drawn)  MIC (Proteus mirabilis; microbial growth; ATCC25933): > 200 µg/mL
O=C(CNc1nc(NS(=O)(=O)c2ccccc2)ncc1-c1nc2ccccc2s1)c1ccc(Cl)cc1  IC50 (Enterovirus B; plaque formation; BGM, B4): 92 µg/mL
CCOC(=O)N[C@H](CC(C)C)C(=O)N1CCC[C@H]1C(=O)Nc1cccc(C#CC#Cc2cccc(NC(=O)[C@@H]3CCCN3C(=O)[C@@H](CC(C)C)NC(=O)OCC)c2)c1  EC50 (Hepatitis C virus; viral replication, inhibitor, luciferase; Huh-5-2, GETYPE1B; 72 h, replicon): 0.0411 nM
CCCCCCC/C=C/C(=O)N1C(=O)/C(=C(\O)CCCC)C(=O)C1CC(C)C (stereo not drawn)  MIC (Proteus mirabilis; microbial growth; ATCC25933): > 200 µg/mL
COc1cc(O)c(CC=C(C)C)c(O)c1C(=O)/C=C/c1ccc(O)cc1  IC50 (Leishmania tarentolae; parasite growth, resazurin; 48 h, promastigote): 0.78 µM
CCOC(=O)N[C@@H](CC(C)C)C(=O)N1CCC[C@@H]1C(=O)Nc1ccc(C#CC#Cc2ccc(NC(=O)[C@H]3CCCN3C(=O)[C@H](CC(C)C)NC(=O)OCC)cc2)cc1  EC50 (Hepatitis C virus; viral replication, inhibitor, luciferase; Huh-5-2, GETYPE1B; 72 h, replicon): 5630 nM
CC(=O)OC[C@@]1(C)[C@H]2CC[C@@H]3CN(Cc4ccccc4C)[C@@H](C4=CCOC4=O)C[C@H]3[C@]2(C)CC[C@H]1OC(C)=O  inhibition (unidentified human coronavirus; cytopathic effect; MRC5; 25 µM, 72 h): 71.4%
Cc1c(NC(=O)CC2=NC(=O)CS2)c(=O)n(-c2ccccc2)n1C  inhibition zone (Acinetobacter baumannii; microbial growth, well diffusion; 100000 µg/mL): 26 mm
OC[C@H]1O[C@@H](n2cnc3c(NCc4ccccc4)nc(Cl)nc32)[C@@H](F)[C@@H]1F  EC90 (Hepatitis C virus; viral replication, inhibitor; Huh-7; replicon): 9.9 µM
CC(=O)OC[C@@]1(C)[C@H]2CC[C@@H]3CN(CCC(C)C)[C@@H](C4=CCOC4=O)C[C@H]3[C@]2(C)CC[C@H]1OC(C)=O  inhibition (unidentified human coronavirus; cytopathic effect; MRC5; 25 µM, 72 h): 105%
Nc1nc(Cl)c2ncn([C@@H]3O[C@H](CO)[C@@H](F)[C@@H]3F)c2n1  EC90 (Hepatitis C virus; viral replication, inhibitor; Huh-7; replicon): > 10 µM
CC1(C)OC[C@@]2(C)[C@H]3CC[C@@H]4CN(Cc5cccs5)[C@@H](C5=CCOC5=O)C[C@H]4[C@]3(C)CC[C@H]2O1  inhibition (unidentified human coronavirus; cytopathic effect; MRC5; 25 µM, 72 h): 38.4%
COC(=O)N[C@H](C(=O)N1CCC[C@H]1C(=O)Nc1cccc(C#CC#Cc2cccc(NC(=O)[C@@H]3CCCN3C(=O)[C@@H](NC(=O)OC)C(C)C)c2)c1)C(C)C  EC50 (Hepatitis C virus; viral replication, inhibitor, luciferase; Huh-5-2, GETYPE1B; 72 h, replicon): 0.121 nM
Nc1nc2c(ncn2[C@@H]2O[C@H](CO)[C@@H](F)[C@@H]2F)c(=O)[nH]1  EC90 (Hepatitis C virus; viral replication, inhibitor; Huh-7; replicon): > 10 µM
CCOC(=O)N[C@@H](C(=O)N1CCC[C@H]1C(=O)Nc1ccc(C#CC#Cc2ccc(NC(=O)[C@@H]3CCCN3C(=O)[C@H](NC(=O)OCC)C(C)C)cc2)cc1)C(C)C  EC50 (Hepatitis C virus; viral replication, inhibitor, luciferase; Huh-5-2, GETYPE1B; 72 h, replicon): 267 nM
Nc1ncnc2c1c([N+](=O)[O-])cn2[C@@H]1C=C(CO)[C@@H](O)[C@H]1O  inhibition (Hepatitis C virus; viral replication, inhibitor, luciferase; Huh7 ET; 20 µM, replicon): 31.5%
N#CC(=Cc1ccccc1O)C1=NC(=O)C(=Cc2cn(-c3ccccc3)nc2-c2ccccc2)S1  MBC (Acinetobacter baumannii; microbial killing, broth dilution): 0.25 µg/mL
COc1nc(Cl)nc2c1ncn2[C@@H]1O[C@H](CO)[C@@H](F)[C@@H]1F  EC50 (Hepatitis C virus; viral replication, inhibitor; Huh-7; replicon): > 10000 nM
CCOC(=O)c1c(N)csc1-c1cn(-c2ccccc2)nc1-c1ccc(C)cc1  MBC (Acinetobacter baumannii; microbial killing, broth dilution): 0.25 µg/mL
COC(=O)N[C@H](CC(C)C)C(=O)N1CCC[C@H]1C(=O)Nc1cccc(C#CC#Cc2cccc(NC(=O)[C@@H]3CCCN3C(=O)[C@@H](CC(C)C)NC(=O)OC)c2)c1  EC50 (Hepatitis C virus; viral replication, inhibitor, luciferase; GETYPE4A; replicon): 18.6 nM
C/C(O)=C1\C(=O)C(CC(C)C)N(C(=O)CCCCCc2ccccc2)C1=O (stereo not drawn)  MIC (Proteus mirabilis; microbial growth; ATCC25933): > 200 µg/mL
CCOC(=O)c1c(N)csc1-c1cn(-c2ccccc2)nc1-c1ccccc1  inhibition zone (Acinetobacter baumannii; microbial growth, well diffusion; 100000 µg/mL): 20 mm
